According to publication PMC5568793 (Science translational medicine, 2017):

Legend:
[1] = mouse, in vivo, iv
[2] = biological target: T1, type I collagen (Mus musculus, UniProt P11087+Q01149); test: Lung uptake of probe in bleomycin mouse model of pulmonary fibrosis; assay type: in vivo
Procedure, shortened: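 Male C57BL/6 mice (10 weeks, 20–28 g) received transtracheal bleomycin at 2.5 U/kg in 50 μL PBS through a cervical incision; sham mice were controls. On day 14, 68Ga probe was given as an i.v. bolus via femoral vein catheter under isoflurane. Dynamic PET-CT ran for 120 min, read as decay-corrected lung VOI %ID/cc. Mice were killed 150 min post-injection and organs weighed and gamma-counted.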

[3] = biological target: T1, type I collagen; test: PET lung signal in low dose bleomycin vascular leak; assay type: in vivo; details: day 14, 50-80 min after injection
Procedure, shortened: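 Male C57Bl/6 mice received intratracheal low-dose bleomycin (0.1 U/kg) and/or FTY720 (1 mg/kg i.p. thrice weekly), with 1E6 (1 mg/kg i.p. thrice weekly) where stated, all from day 0. On day 14, under isoflurane, 68Ga probe was given as an i.v. femoral bolus. Static PET ran for 30 min starting 50 min post-injection, with CT. MLEM reconstruction was used; lung VOIs of about 65 mm3 were read as decay-corrected %ID/cc.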

[4] = biological target: T1, type I collagen; test: Ex vivo lung uptake in low dose bleomycin vascular leak; details: day 14, 2.5 h post injection
Procedure, shortened: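 Male C57Bl/6 mice, 7–8 weeks old, received a single intratracheal bleomycin dose of 0.1 U/kg in saline, with or without FTY720 at 1 mg/kg i.p. three times weekly. 3G9 or isotype 1E6 antibody was given at 1 mg/kg i.p. three times weekly. All dosing started on day 0. On day 14, 68Ga probe was given as an i.v. femoral bolus under isoflurane. Mice were killed 150 min post-injection; the left lung was weighed and gamma-counted.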

T1 sequence (P11087 152-1207 limits assumed): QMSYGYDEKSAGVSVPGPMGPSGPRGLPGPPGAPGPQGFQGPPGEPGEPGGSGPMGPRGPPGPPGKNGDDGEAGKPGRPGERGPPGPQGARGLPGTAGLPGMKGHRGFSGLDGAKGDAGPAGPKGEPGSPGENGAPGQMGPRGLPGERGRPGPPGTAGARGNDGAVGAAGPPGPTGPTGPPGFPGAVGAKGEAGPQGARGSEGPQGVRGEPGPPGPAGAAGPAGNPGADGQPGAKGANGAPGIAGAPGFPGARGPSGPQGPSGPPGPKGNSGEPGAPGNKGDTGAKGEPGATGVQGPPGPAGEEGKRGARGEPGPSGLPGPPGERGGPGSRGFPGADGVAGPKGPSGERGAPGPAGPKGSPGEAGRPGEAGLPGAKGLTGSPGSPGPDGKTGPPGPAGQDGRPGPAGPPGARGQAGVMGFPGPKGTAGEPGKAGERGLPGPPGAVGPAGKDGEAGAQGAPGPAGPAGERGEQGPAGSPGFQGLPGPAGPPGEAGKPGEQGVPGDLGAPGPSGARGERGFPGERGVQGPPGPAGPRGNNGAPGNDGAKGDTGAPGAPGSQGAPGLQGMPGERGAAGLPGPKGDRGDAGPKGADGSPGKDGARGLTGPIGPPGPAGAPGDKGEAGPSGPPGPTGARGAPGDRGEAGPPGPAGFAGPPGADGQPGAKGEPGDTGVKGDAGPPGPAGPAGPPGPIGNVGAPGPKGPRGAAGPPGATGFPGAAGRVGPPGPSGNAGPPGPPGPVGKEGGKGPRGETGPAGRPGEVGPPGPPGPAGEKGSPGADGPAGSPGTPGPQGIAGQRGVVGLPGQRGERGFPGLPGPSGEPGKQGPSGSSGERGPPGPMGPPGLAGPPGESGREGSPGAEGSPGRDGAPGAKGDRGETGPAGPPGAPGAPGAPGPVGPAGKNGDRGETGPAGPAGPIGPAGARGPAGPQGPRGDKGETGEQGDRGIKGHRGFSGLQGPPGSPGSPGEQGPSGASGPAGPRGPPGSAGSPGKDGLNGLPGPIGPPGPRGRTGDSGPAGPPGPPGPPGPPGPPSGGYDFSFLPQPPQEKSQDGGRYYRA
T1 sequence (Q01149 86-1125 limits assumed): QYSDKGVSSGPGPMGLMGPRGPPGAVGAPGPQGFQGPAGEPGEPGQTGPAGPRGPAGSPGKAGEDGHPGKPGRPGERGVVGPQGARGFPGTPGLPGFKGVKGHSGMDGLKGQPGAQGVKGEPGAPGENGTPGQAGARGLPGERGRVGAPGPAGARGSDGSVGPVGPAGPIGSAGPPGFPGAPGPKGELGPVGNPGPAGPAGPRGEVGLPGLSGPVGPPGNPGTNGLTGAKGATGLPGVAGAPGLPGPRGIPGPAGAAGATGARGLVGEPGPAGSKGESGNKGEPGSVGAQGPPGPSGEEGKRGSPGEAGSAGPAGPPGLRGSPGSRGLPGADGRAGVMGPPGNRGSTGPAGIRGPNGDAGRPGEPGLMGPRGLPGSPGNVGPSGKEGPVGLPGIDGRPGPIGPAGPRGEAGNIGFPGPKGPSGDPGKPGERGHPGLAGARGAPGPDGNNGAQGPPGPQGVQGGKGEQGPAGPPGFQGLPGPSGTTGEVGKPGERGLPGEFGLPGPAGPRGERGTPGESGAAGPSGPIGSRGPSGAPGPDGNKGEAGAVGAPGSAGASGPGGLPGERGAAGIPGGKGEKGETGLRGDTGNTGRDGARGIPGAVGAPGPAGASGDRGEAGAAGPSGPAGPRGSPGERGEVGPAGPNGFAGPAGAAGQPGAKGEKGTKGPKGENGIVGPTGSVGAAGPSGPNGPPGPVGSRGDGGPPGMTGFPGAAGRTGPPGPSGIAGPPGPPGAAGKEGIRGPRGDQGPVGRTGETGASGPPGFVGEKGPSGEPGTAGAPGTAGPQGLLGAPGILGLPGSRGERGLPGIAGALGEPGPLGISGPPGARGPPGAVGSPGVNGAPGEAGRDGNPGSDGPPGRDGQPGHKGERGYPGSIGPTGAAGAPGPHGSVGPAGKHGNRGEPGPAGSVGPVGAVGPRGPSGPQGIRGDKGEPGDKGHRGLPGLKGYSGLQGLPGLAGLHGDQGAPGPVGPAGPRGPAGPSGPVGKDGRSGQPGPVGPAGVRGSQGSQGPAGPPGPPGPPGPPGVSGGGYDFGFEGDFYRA

CC(C)C[C@H](NC(=O)[C@@H]1CSSC[C@H](NC(=O)[C@H](Cc2c[nH]cn2)NC(=O)[C@H](Cc2c[nH]c3ccccc23)NC(=O)[C@H](CCCCNC(=O)CNC(=O)CCC(C(=O)O)N2CCN(CC(=O)O)CCN(CC(=O)O)CC2)NC(=O)CCC(C(=O)O)N2CCN(CC(=O)O)CCN(CC(=O)O)CC2)C(=O)N[C@@H]([C@@H](C)O)C(=O)N[C@@H]([C@@H](C)O)C(=O)N[C@@H](CCCCNC(=O)CNC(=O)CCC(C(=O)O)N2CCN(CC(=O)O)CCN(CC(=O)O)CC2)C(=O)N[C@@H](Cc2ccccc2)C(=O)N2CCC[C@H]2C(=O)N[C@@H](Cc2c[nH]cn2)C(=O)N[C@@H](Cc2c[nH]cn2)C(=O)N[C@@H](Cc2ccc(O)cc2)C(=O)N1)C(=O)N[C@@H](Cc1ccc(O)cc1)C(=O)N[C@@H](Cc1ccc(-c2ccccc2)cc1)C(N)=O (some centres unmarked) [^68Ga-CBP8, metal not drawn]
blood half-life [1]: 32.9 ± 4.5 min
ex vivo lung uptake, BM-mice day 14 relative to sham animals ([2]; BM day 14 (n=7) vs sham (n=11)): 5 fold
probe uptake in fibrotic mouse lungs compared to control lungs ([2]; discussion statement, mouse models of pulmonary fibrosis): 6 fold
PET lung signal ([3]; FTY mice (FTY720 only), n=6): 1.5 ± 0.1 %ID/cc
PET lung signal ([3]; LDB mice (low dose BM only), n=4): 1.7 ± 0.1 %ID/cc
PET lung signal ([3]; LDBVL+1E6 mice (irrelevant antibody), n=11): 3.0 ± 0.2 %ID/cc
PET lung signal ([3]; LDBVL+3G9 mice (anti-αvβ6 antibody), n=11): 1.9 ± 0.2 %ID/cc
ex vivo lung uptake, LDBVL group relative to FTY group [4]: five times more uptake
ex vivo lung uptake, LDBVL group relative to LDB group [4]: three times more
ex vivo lung uptake, LDBVL+1E6 group relative to 3G9-treated group [4]: six times higher uptake
ex vivo lung uptake, LDBVL+1E6 group relative to LDBVL+3G9 group [4]: three times more uptake
